Measured values collected from several papers.
Lines come from different studies, so protocols differ.
CDK5: Cyclin-dependent kinase 5 (CDK5, Homo sapiens, UniProt Q00535)
CDK5 with p35: Cyclin-dependent kinase 5, with p35 (CDK5, Homo sapiens, UniProt Q00535)

Structure (SMILES) | target | read-out | mode | technique | tested at | endpoint | value
N#CC1(c2ccccn2)CCN(Cc2cc(C(=O)O)c(=O)n3ccccc23)CC1 | CDK5 | cell-free assay | – | competition with immobilised ligand | 1 µM | remaining binding | 100%
Nc1ncc(-c2nc(N3CCOCC3)nc(N3CCOCC3)n2)c(C(F)F)n1 | CDK5 | binding | – | competition with immobilised ligand | 10 µM | remaining binding | 100%
Cn1cncc1[C@](O)(COc1ccc(C#N)cc1-c1ccc(OC(F)(F)F)cc1)c1ccc(C#N)cc1 | CDK5 | cell-free assay | – | competition with immobilised ligand | 1 µM | remaining binding | 92%
COc1ncccc1-c1cnn2ccc(N3CCN(C(=O)OC(C)C)CC3)nc12 | CDK5 | binding | – | competition with immobilised ligand | 1 µM | remaining binding | 100%
Cn1cc(-c2cccc(N3CCc4c(sc5c4CC(C)(C)C5)C3=O)c2CO)cc(Nc2ccncn2)c1=O | CDK5 with p35 | enzyme activity | inhibitor | – | 1 µM | inhibition | 3%
CC(C)(C)c1cc(C=C(C#N)C#N)cc(Br)c1O | CDK5 with p35 | enzyme activity | inhibitor | – | 0.5 µM | remaining activity | 102%
Cc1nn(C)cc1-c1nc2c(N3CCN(Cc4ccc(Cl)cc4)CC3)c(Cl)cnc2[nH]1 | CDK5 | binding | – | competition with immobilised ligand | 1 µM | remaining binding | 76%
Cn1cc(-c2cc(F)cc(N3CCn4c(cc5c4CCCC5)C3=O)c2CO)cc(Nc2ccc(N3CCN(C4COC4)CC3)cn2)c1=O | Cyclin-dependent kinase 5, with p25 (CDK5, Homo sapiens, UniProt Q00535) | enzyme activity | inhibitor | – | 0.1 µM | inhibition | 9%
